One data set has as its system Huh-7. Description: Cytotoxicity against human Huh7 cells assessed as reduction in cell viability at 100 ug/ml incubated for 72 hrs by XTT assay. Conditions: huh-7, 72 h, dose 100 µg/ml. In kind it is cell-based. An outline of the steps: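 Huh7 cells (1 × 10⁴/well) seeded overnight, exposed to compound at 100 µg/mL for 72 h; viability by XTT (Cell Proliferation Kit II) per the kit instructions. Cells grown in DMEM with 10% FBS, 37 °C, 5% CO₂.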
In general terms: Tetrazolium assays rely on reduction of a dye to a coloured formazan, in cell work by metabolically active cells.

For data set [1], the system named is Hepatitis C virus. Description: Antiviral activity against wild-type HCV infected in human Huh-7 cells assessed as inhibition of viral entry at 10 uM incubated for 24 hrs prior to infection and measured after 48 hrs post infection by RT-PCR. The settings on record: Hepacivirus hominis, JFH-1.
The subject of data set [2] is Hepatitis C virus. Description: Antiviral activity against HCV JFH-1 infected in Huh7 cells assessed as inhibition of HCV replication at 10 uM after 72 hrs by luciferase reporter gene assay. The settings on record: Hepacivirus hominis, Huh-7. Type of data set: functional, organism-based. An outline of the steps: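 Huh7 cells transfected with subgenomic JFH1 replicon carrying luciferase (SGR-Luc-JFH1), then treated with compound; luciferase activity in cell extracts read after 72 h.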
In general terms: A reporter such as luciferase makes a cellular process visible.

Data set [3] deals with Hepatitis C virus. The data set is described as follows: Antiviral activity against HCV JFH-1 in Huh7 cells assessed as reduction in NS3 protein expression by Western blotting analysis. In kind it is functional, organism-based. The settings on record: Hepacivirus hominis, Huh-7, dose 1-100 µM. The procedure, abridged:
(§1)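 Huh7 cells treated with compound at 1, 10 and 100 µM (concentrations as stated in text). Lysates in RIPA buffer, heated with Laemmli buffer at 95 °C for 10 min. Western blot probed with anti-NS3 (1/1000), anti-Core (1/3000) and anti-GAPDH (1/1000), HRP secondary antibodies, chemiluminescence detection.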
(A western blot detects proteins with antibodies after separation by electrophoresis.)

Data set [4] deals with Hepatitis C virus. The data set is described as follows: Antiviral activity against HCV JFH-1 in Huh7 cells infected with supernatant from 72 hrs at 100 ug/ml compound treated Huh7 cells with HCV JFH-1 infection assessed as inhibition of HCV progeny virus production by measuring viral RNA level measured after 48 hrs post re-infection by RT-PCR analysis. Type of data set: functional, organism-based. The settings on record: Hepacivirus hominis, Huh-7, dose 100.0 µg/ml, time 120.0 hrs. The procedure, abridged:
(§2)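 Huh7 cells (1 × 10⁴/well, overnight) infected with HCV at MOI 0.1 for 6 h, virus washed out, then compound for 72 h (single 100 µg/mL screen; or 1, 3, 10, 30 µM dose series). Supernatant used to reinfect fresh Huh7 cells; 48 h later total RNA column-extracted and HCV RNA quantified by real-time RT-PCR. IFNa 10 U/mL as reference.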

In data set [5] the test system is Hepatitis C virus. Description: Antiviral activity against HCV JFH-1 in Huh7 cells infected with supernatant from 3 days compound treated Huh7 cells with HCV JFH-1 infection assessed as reduction in HCV production by measuring viral RNA level measured after 48 hrs post re-infection by RT-PCR analysis. The settings on record: for Activity: Hepacivirus hominis, Huh-7, time 3.0 day; for IC50: JFH-1, Huh-7. In kind it is functional, organism-based. The procedure, abridged: as §2

Data set [6] has as its system Hepatitis C virus. Description: Antiviral activity against HCV pseudo-particle infected in human Huh-7 cells assessed as inhibition of viral entry at 10 uM incubated for 24 hrs prior to infection and measured after 48 hrs post infection by bright Glo-luciferase reporter gene assay. Type of data set: functional, Hepacivirus hominis, JFH-1. Details: scale not given: the % may be the effect or the level left. An outline of the steps:
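Huh-7 cells (5 × 10³/well) pretreated with compound for 24 h, then infected with HCV pseudoparticles. Virus and compound washed out after 6 h of infection. Luciferase read with Bright-Glo reagent 48 h later.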

In data set [7] the test system is Hepatitis C virus. The data set is described as follows: Antiviral activity against HCV JFH-1 infected in Huh7 cells overexpressing mCherry-NLS-IPS protein at 100 ug/ml pre-infected with virus for 6 hrs followed by compound addition for 72 hrs by fluorescence assay. Type of data set: functional, organism-based. The settings on record: Hepacivirus hominis, Huh-7, dose 100.0 µg/ml. An outline of the steps: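 Huh7 cells carrying mCherry-NLS-IPS were made by transducing them with a recombinant virus from 293T cells (VSV-G, Pol and mCherry-NLS-IPS1 plasmids). These cells were seeded at 5×10⁴ per well overnight in DMEM with 10% FBS at 37 °C and 5% CO₂, then infected with HCV JFH1 (MOI 1) for 6 h. After washing they were cultured with compound for 72 h, with sofosbuvir as positive control. The readout was microscopic imaging of red fluorescence shifting from cytoplasm to nucleus after NS3/4A cleavage.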

Data set [8] concerns Hepatitis C virus. Description: Antiviral activity against HCV JFH-1 in Huh7 cells infected with supernatant from 3 days at 30 uM of compound treated Huh7 cells with HCV JFH-1 infection assessed as reduction in HCV production by measuring viral RNA level measured after 48 hrs post re-infection by RT-PCR analysis. Type of data set: functional, organism-based. Conditions: Hepacivirus hominis, Huh-7, time 120.0 hrs. The procedure, abridged: as §2

The test system of data set [9] is Hepatitis C virus. The data set is described as follows: Antiviral activity against HCV JFH-1 in Huh7 cells assessed as reduction in HCV core protein expression by Western blotting analysis. In kind it is functional, organism-based. Conditions: Hepacivirus hominis, Huh-7, dose 1-100 µM. An outline of the steps: as §1

The results in this text go back to ChEMBL document CHEMBL4811253, “Flavonoid-triazolyl hybrids as potential anti-hepatitis C virus agents: Synthesis and biological evaluation” (Eur J Med Chem, 2021).

Calls of active or inactive are those of the source. The calls are words filed in the database; no cut-off is given here.

Consider `Cn1cc(COc2ccc3c(c2)OC(c2ccc4c(c2)C=CC(C)(C)O4)CC3=O)nn1` (stereo not drawn), for which the Activity entry in the data set on Huh-7 is recorded as “Non-Toxic”.
As for `CC1(C)C=Cc2cc(C3CC(=O)c4ccc(OCc5cn(Cc6ccccc6)nn5)cc4O3)ccc2O1` (stereo not drawn), in the data set with Huh-7, the Activity entry is reported as “Toxic”.
`CCCCn1cc(COc2ccc3c(c2)OC(c2ccc4c(c2)C=CC(C)(C)O4)CC3=O)nn1` (stereo not drawn): the Activity result with Huh-7 was “Non-Toxic”.
Same read-out and setting: to `CC1(C)C=Cc2cc(C3CC(=O)c4ccc(OCc5cn(Cc6cccc(F)c6)nn5)cc4O3)ccc2O1` (stereo not drawn) belongs “Non-Toxic”; to `COc1cccc(Cn2cc(COc3ccc4c(c3)OC(c3ccc5c(c3)C=CC(C)(C)O5)CC4=O)nn2)c1` (stereo not drawn), “Non-Toxic”.
What is called IC50 is the concentration at which inhibition is half-maximal. For `CC1(C)C=Cc2cc(C3CC(=O)c4ccc(OCc5cn(Cc6ccc(F)cc6)nn5)cc4O3)ccc2O1` (stereo not drawn), the result in the data set with Hepatitis C virus [1], with Hepatitis C virus [4], in the data set with Hepatitis C virus [7] and in the data set with Hepatitis C virus [8] was Active. Also, the outcome with Hepatitis C virus [2] was inactive. Besides, the Activity result in the data set with Hepatitis C virus [3] is “Dose-Dependent Effect”; in the data set on Hepatitis C virus [5] it was “Dose-Dependent Effect”; in the data set on Hepatitis C virus [6], 52%; in the data set on Hepatitis C virus [9] it was “Dose-Dependent Effect”; in the data set on Huh-7, “Non-Toxic”. In addition, in the data set on Hepatitis C virus [5], the IC50 was found to be 9 µM.
`CC1(C)C=Cc2cc(C3CC(=O)c4ccc(O)cc4O3)ccc2O1` (stereo not drawn): in the data set on Huh-7, the Activity entry is on record as “Non-Toxic”.
Still for that read-out and setting: for `CCCCCCCCCn1cc(COc2ccc3c(c2)OC(c2ccc4c(c2)C=CC(C)(C)O4)CC3=O)nn1` (stereo not drawn) the value was “Non-Toxic”; for `CC1(C)C=Cc2cc(C3CC(=O)c4ccc(OCc5cn(Cc6ccncc6)nn5)cc4O3)ccc2O1` (stereo not drawn), “Toxic”.
Take `CC1(C)C=Cc2cc(C3CC(=O)c4ccc(OCc5cn(Cc6ccc(Br)cc6)nn5)cc4O3)ccc2O1` (stereo not drawn): the Activity result with Hepatitis C virus [3] was “Dose-Dependent Effect”; in the data set on Hepatitis C virus [9], “Dose-Dependent Effect”; with Huh-7 it was “Non-Toxic”. Besides, the result in the data set on Hepatitis C virus [4] and in the data set with Hepatitis C virus [7] was Active.
On to `CC1(C)C=Cc2cc(C3CC(=O)c4ccc(OCc5cn(Cc6ccc([N+](=O)[O-])cc6)nn5)cc4O3)ccc2O1` (stereo not drawn), for which the Activity entry in the data set with Huh-7 is listed as “Non-Toxic”.
As to `CCCCCn1cc(COc2ccc3c(c2)OC(c2ccc4c(c2)C=CC(C)(C)O4)CC3=O)nn1` (stereo not drawn), the outcome in the data set with Hepatitis C virus [4] and with Hepatitis C virus [7] was Active. The Activity result in the data set with Huh-7 is reported as “Non-Toxic”.
As to `Cc1ccc(Cn2cc(COc3ccc4c(c3)OC(c3ccc5c(c3)C=CC(C)(C)O5)CC4=O)nn2)cc1` (stereo not drawn), the Activity entry in the data set on Huh-7 is recorded as “Non-Toxic”.
On to `CCn1cc(COc2ccc3c(c2)OC(c2ccc4c(c2)C=CC(C)(C)O4)CC3=O)nn1` (stereo not drawn), for which the Activity result in the data set with Huh-7 is “Non-Toxic”.
For `CC1(C)C=Cc2cc(C3CC(=O)c4ccc(OCc5cn(Cc6ccc(C(F)(F)F)cc6)nn5)cc4O3)ccc2O1` (stereo not drawn), the Activity result in the data set with Huh-7 is “Non-Toxic”.
Turning to `CC1(C)C=Cc2cc(C3CC(=O)c4ccc(OCc5cn(Cc6ccccc6F)nn5)cc4O3)ccc2O1` (stereo not drawn), in the data set with Huh-7, the Activity entry is given as “Non-Toxic”.
With `CC1(C)C=Cc2cc(C3CC(=O)c4ccc(OCc5cn(Cc6ccccc6Cl)nn5)cc4O3)ccc2O1` (stereo not drawn), the outcome in the data set with Hepatitis C virus [1], with Hepatitis C virus [4], in the data set with Hepatitis C virus [7] and with Hepatitis C virus [8] was Active. The result in the data set with Hepatitis C virus [2] was inactive. The Activity entry with Hepatitis C virus [3] is “Dose-Dependent Effect”; with Hepatitis C virus [5], “Dose-Dependent Effect”; in the data set on Hepatitis C virus [6], 34%; with Hepatitis C virus [9], “Dose-Dependent Effect”; with Huh-7, “Non-Toxic”. Also, the IC50 in the data set with Hepatitis C virus [5] was 5.29 µM.
Turning to `CCCCCCn1cc(COc2ccc3c(c2)OC(c2ccc4c(c2)C=CC(C)(C)O4)CC3=O)nn1` (stereo not drawn), the result with Hepatitis C virus [4] and with Hepatitis C virus [7] was Active. Further, the Activity entry in the data set on Huh-7 was “Non-Toxic”.
As to `CC1(C)C=Cc2cc(C3CC(=O)c4ccc(OCc5cn(Cc6cc(Cl)cc(Cl)c6)nn5)cc4O3)ccc2O1` (stereo not drawn), the Activity entry in the data set with Huh-7 is given as “Non-Toxic”.
`COc1cc(Cn2cc(COc3ccc4c(c3)OC(c3ccc5c(c3)C=CC(C)(C)O5)CC4=O)nn2)cc(OC)c1` (stereo not drawn): the Activity entry with Huh-7 is on record as “Non-Toxic”.
